Data as given in ChEMBL document CHEMBL4665651, “Design, synthesis, and biological evaluation of some novel 4-aminoquinazolines as Pan-PI3K inhibitors” (Bioorg Med Chem, 2019).
The source made the active and inactive calls. The calls are words filed in the database; no cut-off is given here.

Tests used:
[1] = tested on: MCF7; assay: Induction of apoptosis in human MCF7 cells assessed as chromatin condensation at 0.2 to 0.8 uM incubated for 48 hrs by Hoechst 33342 staining based fluorescence microscopic analysis; assay type: functional, cell-based; conditions: dose microM 0.2-0.8, time 48.0 hrs
Method in brief: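 MCF-7 cells seeded at 2×10⁵ per well in 6-well plates and allowed to settle 12 h. Treated 48 h, with medium-only controls. Stained with Hoechst 33342 for 30 min, washed, and nuclear morphology imaged by fluorescence microscopy.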

[2] = tested on: MCF7; assay: Induction of apoptosis in human MCF7 cells assessed as necrotic cells at 0.8 uM incubated for 48 hrs by annexin V-FITC and propidium iodide staining based flow cytometry analysis (reference value: 0.3 %); assay type: functional
[3] = tested on: MCF7; assay: Induction of apoptosis in human MCF7 cells assessed as necrotic cells at 0.4 uM incubated for 48 hrs by annexin V-FITC and propidium iodide staining based flow cytometry analysis (reference value: 0.3 %); assay type: functional
[4] = tested on: MCF7; assay: Induction of apoptosis in human MCF7 cells assessed as necrotic cells at 0.2 uM incubated for 48 hrs by annexin V-FITC and propidium iodide staining based flow cytometry analysis (reference value: 0.3 %); assay type: functional
[5] = tested on: MCF7; assay: Induction of apoptosis in human MCF7 cells assessed as late apoptotic cells at 0.8 uM incubated for 48 hrs by annexin V-FITC and propidium iodide staining based flow cytometry analysis (reference value: 9.2 %); assay type: functional
[6] = tested on: MCF7; assay: Induction of apoptosis in human MCF7 cells assessed as early apoptotic cells at 0.4 uM incubated for 48 hrs by annexin V-FITC and propidium iodide staining based flow cytometry analysis (reference value: 2.7 %); assay type: functional
[7] = tested on: MCF7; assay: Induction of apoptosis in human MCF7 cells assessed as viable cells at 0.8 uM incubated for 48 hrs by annexin V-FITC and propidium iodide staining based flow cytometry analysis (reference value: 87.7 %); assay type: functional; conditions: read-out: Activity
[8] = tested on: MCF7; assay: Induction of apoptosis in human MCF7 cells assessed as viable cells at 0.2 uM incubated for 48 hrs by annexin V-FITC and propidium iodide staining based flow cytometry analysis (reference value: 87.7 %); assay type: functional; conditions: read-out: Activity
[9] = tested on: MCF7; assay: Inhibition of colony formation in human MCF7 cells at 0.2 to 0.8 uM incubated for 72 hrs by crystal violet staining based assay; assay type: functional, cell-based; conditions: dose microM 0.2-0.8, time 72.0 hrs
Method in brief: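 MCF-7 cells seeded at 3×10³ cells per well in 6-well plates. Exposed to 0, 0.2, 0.4 or 0.8 μM for 72 h, then grown one week in drug-free medium. Colonies stained with crystal violet and photographed.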

[10] = target: Phosphatidylinositol 4,5-bisphosphate 3-kinase catalytic subunit gamma isoform (Homo sapiens, UniProt P48736); assay: Inhibition of PI3Kgamma (unknown origin) using lipid as substrate incubated for 15 mins followed by substrate addition and measured after 60 mins ADPGloTM reagent based assay
Chain of Phosphatidylinositol 4,5-bisphosphate 3-kinase catalytic subunit gamma isoform (P48736 whole entry, canonical isoform): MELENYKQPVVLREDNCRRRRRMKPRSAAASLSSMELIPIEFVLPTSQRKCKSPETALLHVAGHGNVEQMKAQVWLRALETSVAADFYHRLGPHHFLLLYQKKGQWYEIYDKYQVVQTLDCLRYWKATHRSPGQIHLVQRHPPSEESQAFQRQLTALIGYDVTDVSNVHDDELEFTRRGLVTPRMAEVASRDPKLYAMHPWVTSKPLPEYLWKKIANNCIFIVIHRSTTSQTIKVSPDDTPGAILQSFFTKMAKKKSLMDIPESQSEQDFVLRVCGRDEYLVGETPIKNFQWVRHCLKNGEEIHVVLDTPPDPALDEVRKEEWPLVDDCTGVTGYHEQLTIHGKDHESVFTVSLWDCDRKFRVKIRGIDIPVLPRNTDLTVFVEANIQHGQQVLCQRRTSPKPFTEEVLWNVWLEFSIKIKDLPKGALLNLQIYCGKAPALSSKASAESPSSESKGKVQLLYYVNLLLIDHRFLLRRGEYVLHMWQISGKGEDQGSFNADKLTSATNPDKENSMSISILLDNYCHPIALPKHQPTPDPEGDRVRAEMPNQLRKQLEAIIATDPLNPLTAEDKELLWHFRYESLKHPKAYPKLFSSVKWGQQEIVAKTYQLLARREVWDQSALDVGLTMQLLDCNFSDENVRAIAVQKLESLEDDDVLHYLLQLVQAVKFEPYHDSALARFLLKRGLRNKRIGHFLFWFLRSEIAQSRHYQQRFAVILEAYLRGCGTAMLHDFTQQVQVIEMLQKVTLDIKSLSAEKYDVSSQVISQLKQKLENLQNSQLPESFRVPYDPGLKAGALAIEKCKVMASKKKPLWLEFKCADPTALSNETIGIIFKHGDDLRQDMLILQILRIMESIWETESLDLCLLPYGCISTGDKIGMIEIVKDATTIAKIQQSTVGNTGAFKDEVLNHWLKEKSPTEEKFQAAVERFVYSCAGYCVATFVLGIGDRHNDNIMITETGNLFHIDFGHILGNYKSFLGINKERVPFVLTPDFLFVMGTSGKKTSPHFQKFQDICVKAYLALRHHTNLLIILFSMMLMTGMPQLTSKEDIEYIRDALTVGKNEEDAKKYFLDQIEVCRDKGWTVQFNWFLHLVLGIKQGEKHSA
Method in brief: (§1)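 ADP-Glo luminescent readout of ADP formed. Isoforms tested: p110α/p85α, p110β/p85α, p120γ and p110δ/p85α, each in PI3K reaction buffer with lipid substrate. Enzyme preincubated with compound for 15 min at room temperature. Reaction started with 250 μM ATP stock and run 60 min at room temperature. ADP-Glo reagent added for 40 min, then detection reagent for 40 min. IC50 from normalized nonlinear dose–response fit.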

[11] = target: T1, Phosphatidylinositol 4,5-bisphosphate 3-kinase catalytic subunit delta isoform (Homo sapiens, UniProt O00329); assay: Inhibition of PI3Kdelta (unknown origin) using lipid as substrate incubated for 15 mins followed by substrate addition and measured after 60 mins ADPGloTM reagent based assay
T1 sequence (O00329 whole entry): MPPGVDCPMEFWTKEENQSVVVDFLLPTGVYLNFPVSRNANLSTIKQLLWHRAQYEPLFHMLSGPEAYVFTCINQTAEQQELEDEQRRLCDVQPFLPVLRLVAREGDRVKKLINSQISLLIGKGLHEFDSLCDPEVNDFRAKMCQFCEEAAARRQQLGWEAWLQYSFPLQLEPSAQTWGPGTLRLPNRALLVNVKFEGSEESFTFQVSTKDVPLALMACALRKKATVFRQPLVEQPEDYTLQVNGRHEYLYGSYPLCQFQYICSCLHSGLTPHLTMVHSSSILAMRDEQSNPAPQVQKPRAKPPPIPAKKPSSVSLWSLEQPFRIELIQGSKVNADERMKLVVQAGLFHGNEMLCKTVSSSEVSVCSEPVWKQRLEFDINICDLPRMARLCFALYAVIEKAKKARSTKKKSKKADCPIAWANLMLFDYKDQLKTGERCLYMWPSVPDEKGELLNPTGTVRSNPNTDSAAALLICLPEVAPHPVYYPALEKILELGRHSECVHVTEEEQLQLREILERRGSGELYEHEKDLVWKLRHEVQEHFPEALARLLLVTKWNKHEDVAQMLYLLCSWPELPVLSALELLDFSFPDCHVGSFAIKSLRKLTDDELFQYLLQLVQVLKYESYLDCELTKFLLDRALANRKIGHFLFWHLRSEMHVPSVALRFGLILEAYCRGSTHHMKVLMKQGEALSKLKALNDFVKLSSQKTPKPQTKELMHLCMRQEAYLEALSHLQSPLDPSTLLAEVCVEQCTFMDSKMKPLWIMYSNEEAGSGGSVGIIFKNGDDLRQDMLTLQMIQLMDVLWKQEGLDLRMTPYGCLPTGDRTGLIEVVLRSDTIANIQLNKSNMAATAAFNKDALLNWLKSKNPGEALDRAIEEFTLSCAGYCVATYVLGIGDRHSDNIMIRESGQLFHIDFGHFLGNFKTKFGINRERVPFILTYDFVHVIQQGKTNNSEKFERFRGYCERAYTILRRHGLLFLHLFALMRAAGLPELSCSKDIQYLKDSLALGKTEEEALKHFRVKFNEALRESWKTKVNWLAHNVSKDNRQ
Method in brief: as §1, with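 “temperature.” for “temperature. Reaction started with 250 μM ATP stock and run 60 min at room temperature.”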

[12] = target: Phosphatidylinositol 4,5-bisphosphate 3-kinase catalytic subunit beta isoform (Homo sapiens, UniProt P42338); assay: Inhibition of PI3Kbeta (unknown origin) using lipid as substrate incubated for 15 mins followed by substrate addition and measured after 60 mins ADPGloTM reagent based assay
Chain of Phosphatidylinositol 4,5-bisphosphate 3-kinase catalytic subunit beta isoform (P42338 whole entry, canonical isoform): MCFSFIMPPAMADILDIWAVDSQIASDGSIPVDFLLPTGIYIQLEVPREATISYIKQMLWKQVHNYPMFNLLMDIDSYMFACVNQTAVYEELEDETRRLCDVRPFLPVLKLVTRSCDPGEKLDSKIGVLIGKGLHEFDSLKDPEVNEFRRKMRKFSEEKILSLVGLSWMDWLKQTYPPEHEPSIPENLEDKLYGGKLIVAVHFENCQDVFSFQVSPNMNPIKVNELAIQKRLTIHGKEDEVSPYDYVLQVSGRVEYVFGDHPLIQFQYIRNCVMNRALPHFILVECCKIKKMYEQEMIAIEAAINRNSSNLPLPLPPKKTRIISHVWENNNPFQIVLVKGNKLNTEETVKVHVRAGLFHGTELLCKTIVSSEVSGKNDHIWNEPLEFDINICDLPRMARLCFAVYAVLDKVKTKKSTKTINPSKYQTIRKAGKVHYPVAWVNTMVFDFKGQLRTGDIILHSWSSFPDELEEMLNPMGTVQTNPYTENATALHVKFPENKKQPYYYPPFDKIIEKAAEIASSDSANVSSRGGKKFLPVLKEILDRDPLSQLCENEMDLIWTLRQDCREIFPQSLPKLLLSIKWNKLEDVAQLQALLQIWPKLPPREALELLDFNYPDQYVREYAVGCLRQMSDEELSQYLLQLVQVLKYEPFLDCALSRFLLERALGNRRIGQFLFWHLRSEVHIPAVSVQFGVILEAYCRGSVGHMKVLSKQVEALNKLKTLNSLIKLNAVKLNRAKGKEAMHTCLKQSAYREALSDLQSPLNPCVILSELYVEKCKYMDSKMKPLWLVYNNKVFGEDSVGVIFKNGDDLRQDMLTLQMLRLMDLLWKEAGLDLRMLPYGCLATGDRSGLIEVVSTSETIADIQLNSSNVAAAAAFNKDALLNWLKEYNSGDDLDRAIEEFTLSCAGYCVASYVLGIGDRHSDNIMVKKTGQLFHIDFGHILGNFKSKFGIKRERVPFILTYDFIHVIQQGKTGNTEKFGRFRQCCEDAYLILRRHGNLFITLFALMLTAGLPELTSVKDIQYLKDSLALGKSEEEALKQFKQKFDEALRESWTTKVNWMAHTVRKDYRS
Method in brief: as §1, with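 “temperature.” for “temperature. Reaction started with 250 μM ATP stock and run 60 min at room temperature.”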

[13] = tested on: HUVEC; assay: Cytotoxicity against HUVEC cells assessed as reduction in cell viability incubated for 72 hrs by SRB assay; assay type: cell-based; conditions: Homo sapiens
Method in brief: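 Normal cells exposed to a range of compound concentrations for 72 h at 37 °C in 5% CO₂. Cells TCA-fixed and viability read by SRB protein staining, normalized to day-0 and negative-control OD. IC50 from non-linear regression; values are means of triplicate measurements.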

[14] = tested on: MCF7; assay: Antiproliferative activity against human MCF7 cells assessed as reduction in cell viability incubated for 72 hrs by SRB assay; assay type: functional, cell-based; conditions: MCF7, 72 h
Method in brief: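 Cell lines grown at 37 °C in 5% CO₂: A549 in RPMI1640, MCF-7 in DMEM, each with 10% FBS plus penicillin/streptomycin/amphotericin B. Cells exposed to a range of compound concentrations for 72 h, then TCA-fixed and SRB-stained. Growth inhibition = 100 − 100×(OD sample − OD day 0)/(OD negative control − OD day 0). IC50 from non-linear regression of percent growth against concentration.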

## COc1ncc(-c2ccc3ncnc(Nc4cnn(CCO)c4)c3c2)cc1NS(=O)(=O)c1ccc(F)cc1F
[1]
  Activity: Active
[2]
  Activity: 2.7%
[3]
  Activity: 2.6%
[4]
  Activity: 2.2%
[5]
  Activity: 22.7%
[6]
  Activity: 3.8%
[7]
  viability at 0.8 µM: 70.3%
[8]
  viability at 0.2 µM: 74.7%
[9]
  inhibition: Dose-dependent effect
[10]
  IC50: 0.58 nM
[11]
  IC50: 0.48 nM
[12]
  IC50: 2.99 nM
[13]
  IC50: 19600 nM
[14]
  IC50: 220 nM
